From PMC5621377 (Clinical cancer research : an official journal of the …, 2016)

Test system: patients with Rb+ advanced solid tumors or lymphomas
Test: Safety assessments, adverse events
Assay type: in vivo, human
How it was run: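 Oral test compound given daily 3-weeks-on/1-week-off in 28-day cycles, with doses escalated by a Bayesian logistic regression model with overdose control. Safety assessments, including ECGs, were done at baseline and at regular intervals. AEs were graded by CTCAE v4.0 and classed as suspected related to treatment. All patients dosed at least once were included; summaries were descriptive per dose level.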

[1] = 400 mg 3-weeks-on/1-week-off, n = 5
[2] = 600 mg 3-weeks-on/1-week-off, n = 67
[3] = 600 mg continuous dosing, n = 7
[4] = 750 mg 3-weeks-on/1-week-off, n = 14
[5] = 900 mg 3-weeks-on/1-week-off, n = 13
[6] = 1,200 mg 3-weeks-on/1-week-off, n = 3
[7] = RDE 600 mg/day 3-weeks-on/1-week-off
[8] = of 67 patients treated at the RDE

CN(C)C(=O)c1cc2cnc(Nc3ccc(N4CCNCC4)cn3)nc2n1C1CCCC1 [ribociclib]
Nausea, Grade All, AE suspected related to study treatment [1]: 1 (20) n (%)
Neutropenia, Grade 3/4, AE suspected related to study treatment [1]: 1 (20) n (%)
Neutropenia, Grade All, AE suspected related to study treatment [1]: 2 (40) n (%)
Thrombocytopenia, Grade 3/4, AE suspected related to study treatment [1]: 0 n (%)
Thrombocytopenia, Grade All, AE suspected related to study treatment [1]: 1 (20) n (%)
Vomiting, Grade 3/4, AE suspected related to study treatment [1]: 0 n (%)
Vomiting, Grade All, AE suspected related to study treatment [1]: 2 (40) n (%)
Anemia, Grade 3/4, AE suspected related to study treatment [2]: 2 (3) n (%)
Anemia, Grade All, AE suspected related to study treatment [2]: 19 (28) n (%)
Appetite decreased, Grade 3/4, AE suspected related to study treatment [2]: 0 n (%)
Appetite decreased, Grade All, AE suspected related to study treatment [2]: 5 (7) n (%)
Blood creatinine increased, Grade 3/4, AE suspected related to study treatment [2]: 0 n (%)
Blood creatinine increased, Grade All, AE suspected related to study treatment [2]: 4 (6) n (%)
Diarrhea, Grade 3/4, AE suspected related to study treatment [2]: 2 (3) n (%)
Diarrhea, Grade All, AE suspected related to study treatment [2]: 18 (27) n (%)
Fatigue, Grade 3/4, AE suspected related to study treatment [2]: 2 (3) n (%)
Fatigue, Grade All, AE suspected related to study treatment [2]: 22 (33) n (%)
Leukopenia, Grade 3/4, AE suspected related to study treatment [2]: 13 (19) n (%)
Leukopenia, Grade All, AE suspected related to study treatment [2]: 31 (46) n (%)
Lymphopenia, Grade 3/4, AE suspected related to study treatment [2]: 12 (18) n (%)
Lymphopenia, Grade All, AE suspected related to study treatment [2]: 15 (22) n (%)
Nausea, Grade 3/4, AE suspected related to study treatment [2]: 1 (1) n (%)
Nausea, Grade All, AE suspected related to study treatment [2]: 30 (45) n (%)
Neutropenia, Grade 3/4, AE suspected related to study treatment [2]: 19 (28) n (%)
Neutropenia, Grade All, AE suspected related to study treatment [2]: 31 (46) n (%)
Thrombocytopenia, Grade 3/4, AE suspected related to study treatment [2]: 6 (9) n (%)
Thrombocytopenia, Grade All, AE suspected related to study treatment [2]: 23 (34) n (%)
Vomiting, Grade 3/4, AE suspected related to study treatment [2]: 0 n (%)
Vomiting, Grade All, AE suspected related to study treatment [2]: 17 (25) n (%)
Anemia, Grade 3/4, AE suspected related to study treatment [3]: 0 n (%)
Anemia, Grade All, AE suspected related to study treatment [3]: 2 (29) n (%)
Appetite decreased, Grade 3/4, AE suspected related to study treatment [3]: 0 n (%)
Appetite decreased, Grade All, AE suspected related to study treatment [3]: 0 n (%)
Blood creatinine increased, Grade 3/4, AE suspected related to study treatment [3]: 0 n (%)
Blood creatinine increased, Grade All, AE suspected related to study treatment [3]: 1 (14) n (%)
Diarrhea, Grade 3/4, AE suspected related to study treatment [3]: 0 n (%)
Diarrhea, Grade All, AE suspected related to study treatment [3]: 0 n (%)
Fatigue, Grade 3/4, AE suspected related to study treatment [3]: 1 (14) n (%)
Fatigue, Grade All, AE suspected related to study treatment [3]: 5 (71) n (%)
Leukopenia, Grade 3/4, AE suspected related to study treatment [3]: 5 (71) n (%)
Leukopenia, Grade All, AE suspected related to study treatment [3]: 6 (86) n (%)
Lymphopenia, Grade 3/4, AE suspected related to study treatment [3]: 2 (29) n (%)
Lymphopenia, Grade All, AE suspected related to study treatment [3]: 3 (43) n (%)
Nausea, Grade 3/4, AE suspected related to study treatment [3]: 0 n (%)
Nausea, Grade All, AE suspected related to study treatment [3]: 3 (43) n (%)
Neutropenia, Grade 3/4, AE suspected related to study treatment [3]: 5 (71) n (%)
Neutropenia, Grade All, AE suspected related to study treatment [3]: 6 (86) n (%)
Thrombocytopenia, Grade 3/4, AE suspected related to study treatment [3]: 0 n (%)
Thrombocytopenia, Grade All, AE suspected related to study treatment [3]: 2 (29) n (%)
Vomiting, Grade 3/4, AE suspected related to study treatment [3]: 0 n (%)
Vomiting, Grade All, AE suspected related to study treatment [3]: 2 (29) n (%)
patients with asymptomatic QTcF prolongation (600 mg/day (RDE)): 9%
Anemia, Grade 3/4, AE suspected related to study treatment [4]: 1 (7) n (%)
Anemia, Grade All, AE suspected related to study treatment [4]: 3 (21) n (%)
Appetite decreased, Grade 3/4, AE suspected related to study treatment [4]: 0 n (%)
Appetite decreased, Grade All, AE suspected related to study treatment [4]: 3 (21) n (%)
Blood creatinine increased, Grade 3/4, AE suspected related to study treatment [4]: 0 n (%)
Blood creatinine increased, Grade All, AE suspected related to study treatment [4]: 3 (21) n (%)
Diarrhea, Grade 3/4, AE suspected related to study treatment [4]: 0 n (%)
Diarrhea, Grade All, AE suspected related to study treatment [4]: 4 (29) n (%)
Fatigue, Grade 3/4, AE suspected related to study treatment [4]: 0 n (%)
Fatigue, Grade All, AE suspected related to study treatment [4]: 5 (36) n (%)
Leukopenia, Grade 3/4, AE suspected related to study treatment [4]: 0 n (%)
Leukopenia, Grade All, AE suspected related to study treatment [4]: 6 (43) n (%)
Lymphopenia, Grade 3/4, AE suspected related to study treatment [4]: 1 (7) n (%)
Lymphopenia, Grade All, AE suspected related to study treatment [4]: 6 (43) n (%)
Nausea, Grade 3/4, AE suspected related to study treatment [4]: 1 (7) n (%)
Nausea, Grade All, AE suspected related to study treatment [4]: 8 (57) n (%)
Neutropenia, Grade 3/4, AE suspected related to study treatment [4]: 5 (36) n (%)
Neutropenia, Grade All, AE suspected related to study treatment [4]: 8 (57) n (%)
Thrombocytopenia, Grade 3/4, AE suspected related to study treatment [4]: 3 (21) n (%)
Thrombocytopenia, Grade All, AE suspected related to study treatment [4]: 5 (36) n (%)
Vomiting, Grade 3/4, AE suspected related to study treatment [4]: 0 n (%)
Vomiting, Grade All, AE suspected related to study treatment [4]: 4 (29) n (%)
Anemia, Grade 3/4, AE suspected related to study treatment [5]: 0 n (%)
Anemia, Grade All, AE suspected related to study treatment [5]: 3 (23) n (%)
Appetite decreased, Grade 3/4, AE suspected related to study treatment [5]: 0 n (%)
Appetite decreased, Grade All, AE suspected related to study treatment [5]: 1 (8) n (%)
Blood creatinine increased, Grade 3/4, AE suspected related to study treatment [5]: 0 n (%)
Blood creatinine increased, Grade All, AE suspected related to study treatment [5]: 2 (15) n (%)
Diarrhea, Grade 3/4, AE suspected related to study treatment [5]: 0 n (%)
Diarrhea, Grade All, AE suspected related to study treatment [5]: 5 (39) n (%)
Fatigue, Grade 3/4, AE suspected related to study treatment [5]: 0 n (%)
Fatigue, Grade All, AE suspected related to study treatment [5]: 10 (77) n (%)
Leukopenia, Grade 3/4, AE suspected related to study treatment [5]: 4 (31) n (%)
Leukopenia, Grade All, AE suspected related to study treatment [5]: 9 (69) n (%)
Lymphopenia, Grade 3/4, AE suspected related to study treatment [5]: 4 (31) n (%)
Lymphopenia, Grade All, AE suspected related to study treatment [5]: 4 (31) n (%)
Nausea, Grade 3/4, AE suspected related to study treatment [5]: 0 n (%)
Nausea, Grade All, AE suspected related to study treatment [5]: 6 (46) n (%)
Neutropenia, Grade 3/4, AE suspected related to study treatment [5]: 5 (39) n (%)
Neutropenia, Grade All, AE suspected related to study treatment [5]: 9 (69) n (%)
Thrombocytopenia, Grade 3/4, AE suspected related to study treatment [5]: 0 n (%)
Thrombocytopenia, Grade All, AE suspected related to study treatment [5]: 6 (46) n (%)
Vomiting, Grade 3/4, AE suspected related to study treatment [5]: 0 n (%)
Vomiting, Grade All, AE suspected related to study treatment [5]: 3 (23) n (%)
Anemia, Grade 3/4, AE suspected related to study treatment [6]: 1 (33) n (%)
Anemia, Grade All, AE suspected related to study treatment [6]: 3 (100) n (%)
Appetite decreased, Grade 3/4, AE suspected related to study treatment [6]: 0 n (%)
Appetite decreased, Grade All, AE suspected related to study treatment [6]: 0 n (%)
Blood creatinine increased, Grade 3/4, AE suspected related to study treatment [6]: 0 n (%)
Blood creatinine increased, Grade All, AE suspected related to study treatment [6]: 0 n (%)
Diarrhea, Grade 3/4, AE suspected related to study treatment [6]: 0 n (%)
Diarrhea, Grade All, AE suspected related to study treatment [6]: 2 (67) n (%)
Fatigue, Grade 3/4, AE suspected related to study treatment [6]: 0 n (%)
Fatigue, Grade All, AE suspected related to study treatment [6]: 3 (100) n (%)
Leukopenia, Grade 3/4, AE suspected related to study treatment [6]: 0 n (%)
Leukopenia, Grade All, AE suspected related to study treatment [6]: 0 n (%)
Lymphopenia, Grade 3/4, AE suspected related to study treatment [6]: 0 n (%)
Lymphopenia, Grade All, AE suspected related to study treatment [6]: 0 n (%)
Nausea, Grade 3/4, AE suspected related to study treatment [6]: 0 n (%)
Nausea, Grade All, AE suspected related to study treatment [6]: 3 (100) n (%)
Neutropenia, Grade 3/4, AE suspected related to study treatment [6]: 1 (33) n (%)
Neutropenia, Grade All, AE suspected related to study treatment [6]: 2 (67) n (%)
Thrombocytopenia, Grade 3/4, AE suspected related to study treatment [6]: 1 (33) n (%)
Thrombocytopenia, Grade All, AE suspected related to study treatment [6]: 2 (67) n (%)
Vomiting, Grade 3/4, AE suspected related to study treatment [6]: 0 n (%)
Vomiting, Grade All, AE suspected related to study treatment [6]: 3 (100) n (%)
Anemia, Grade 3/4, AE suspected related to study treatment (All doses, N = 132): 4 (3) n (%)
Anemia, Grade All, AE suspected related to study treatment (All doses, N = 132): 34 (26) n (%)
Appetite decreased, Grade 3/4, AE suspected related to study treatment (All doses, N = 132): 0 n (%)
Appetite decreased, Grade All, AE suspected related to study treatment (All doses, N = 132): 13 (10) n (%)
Blood creatinine increased, Grade 3/4, AE suspected related to study treatment (All doses, N = 132): 0 n (%)
Blood creatinine increased, Grade All, AE suspected related to study treatment (All doses, N = 132): 14 (11) n (%)
Diarrhea, Grade 3/4, AE suspected related to study treatment (All doses, N = 132): 2 (2) n (%)
Diarrhea, Grade All, AE suspected related to study treatment (All doses, N = 132): 31 (23) n (%)
Fatigue, Grade 3/4, AE suspected related to study treatment (All doses, N = 132): 3 (2) n (%)
Fatigue, Grade All, AE suspected related to study treatment (All doses, N = 132): 59 (45) n (%)
Leukopenia, Grade 3/4, AE suspected related to study treatment (All doses, N = 132): 22 (17) n (%)
Leukopenia, Grade All, AE suspected related to study treatment (All doses, N = 132): 57 (43) n (%)
Lymphopenia, Grade 3/4, AE suspected related to study treatment (All doses, N = 132): 21 (16) n (%)
Lymphopenia, Grade All, AE suspected related to study treatment (All doses, N = 132): 32 (24) n (%)
Nausea, Grade 3/4, AE suspected related to study treatment (All doses, N = 132): 2 (2) n (%)
Nausea, Grade All, AE suspected related to study treatment (All doses, N = 132): 56 (42) n (%)
Neutropenia, Grade 3/4, AE suspected related to study treatment (All doses, N = 132): 36 (27) n (%)
Neutropenia, Grade All, AE suspected related to study treatment (All doses, N = 132): 60 (46) n (%)
Thrombocytopenia, Grade 3/4, AE suspected related to study treatment (All doses, N = 132): 10 (8) n (%)
Thrombocytopenia, Grade All, AE suspected related to study treatment (All doses, N = 132): 40 (30) n (%)
Vomiting, Grade 3/4, AE suspected related to study treatment (All doses, N = 132): 0 n (%)
Vomiting, Grade All, AE suspected related to study treatment (All doses, N = 132): 34 (26) n (%)
grade 3/4 neutropenia [7]: 28%
grade 3/4 thrombocytopenia [7]: 9%
treatment-related fatigue, grade 3/4 (all 132 patients): 2%
treatment-related nausea, grade 3/4 (all 132 patients): 2%
treatment-related neutropenia, all-grade (all 132 patients): 46%
clinically significant arrhythmias (all patients): No clinically significant arrhythmias were observed
patients requiring dose reduction to 400 mg/day [8]: 16
patients with dose interruption without reduction [8]: 13
